This is an account of results in ChEMBL document CHEMBL3232995, “Synthesis and evaluation of effective photoaffinity probe molecule of furospinosulin-1, a hypoxia-selective growth inhibitor” (Bioorg Med Chem, 2014).

Calls of active or inactive are those of the source. No cut-off for these calls is given here.

The test system of data set [1] is CCRF S-180. The data set is described as follows: Antitumor activity against mouse S180 cells allografted in ddY mouse assessed as tumor growth at 5 mg/kg, po administered once every 2 days for 2 weeks relative to control. The note with it: CCRF S-180, po.
For data set [2], the system named is DU-145. The data set is described as follows: Antiproliferative activity against human DU145 cells under normoxia condition assessed as growth inhibition at 10 to 100 uM after 24 hrs by MTT assay. It counts as functional, cell-based. The gist of the method: (§1)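 DU145 cells were grown in RPMI 1640 with heat-inactivated 10% FBS and kanamycin (50 µg/ml) under humidified 5% CO2 at 37 °C and seeded at 1 × 10⁴ cells/well. Growth under normoxic conditions was measured by colorimetric MTT assay. Inhibition was taken relative to parallel negative controls.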

In data set [3] the test system is Mus musculus. As to the kind of experiment: Toxicity in mouse S180 cells allografted in ddY mouse assessed as weight loss at 5 to 25 mg/kg, po administered once every 2 days for 2 weeks relative to control. It counts as organism-based, CCRF S-180. Also on record: dose 5-25 mg/kg, route oral. The note with it: in vivo. The gist of the method: (§2)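 Female ddY mice, 6 weeks old, received S180 sarcoma cells (1 × 10⁶ cells/body) subcutaneously in the right ventral flank. Dosing began one week after implantation: oral suspension in 1% CMC-Na, every other day for 2 weeks (7 doses). Tumors were excised and weighed to give the inhibition ratio against control. Four mice per group. Weight loss and diarrhea were watched throughout.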

Data set [4] relates to CCRF S-180. As to the kind of experiment: Antitumor activity against mouse S180 cells allografted in ddY mouse assessed as tumor growth at 10 mg/kg, po administered once every 2 days for 2 weeks relative to control. The note with it: CCRF S-180, po.
In data set [5] the test system is Mus musculus. As to the kind of experiment: Toxicity in mouse S180 cells allografted in ddY mouse assessed as diarrhea at 5 to 25 mg/kg, po administered once every 2 days for 2 weeks relative to control. The note with it: in vivo. The data set is classed as organism-based, CCRF S-180. The arrangement: dose 5-25 mg/kg, route oral. The gist of the method: as §2
Data set [6] concerns DU-145. As to the kind of experiment: Antiproliferative activity against normoxia-induced human DU145 cells assessed as growth inhibition after 24 hrs by MTT assay. It counts as functional, cell-based. Summed up: as §1
The subject of data set [7] is DU-145. As to the kind of experiment: Antiproliferative activity against human DU145 cells under hypoxia condition assessed as growth inhibition after 24 hrs by MTT assay. It counts as functional, cell-based. The gist of the method:
(§3)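 DU145 human prostate cancer cells kept in RPMI 1640 with 10% heat-inactivated FBS and kanamycin (50 µg/ml), 5% CO2, 37 °C. Seeded at 1 × 10⁴ cells/well. Held 4 h normoxic, then 12 h under 1% O2/5% CO2/94% N2 to induce hypoxia genes. Compound then added and plates kept a further 24 h hypoxic. Read-out by MTT, with inhibition as percent of parallel negative controls.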

In data set [8] the test system is CCRF S-180. As to the kind of experiment: Antitumor activity against mouse S180 cells allografted in ddY mouse assessed as tumor growth at 25 mg/kg, po administered once every 2 days for 2 weeks relative to control. As to conditions: CCRF S-180, po.
The test system of data set [9] is DU-145. As to the kind of experiment: Antiproliferative activity against human DU145 cells under hypoxia condition assessed as growth inhibition at 10 to 100 uM after 24 hrs by MTT assay. It counts as functional, cell-based. Summed up: as §3
The subject of data set [10] is DU-145. The data set is described as follows: Antiproliferative activity against human DU145 cells under hypoxia condition assessed as growth inhibition at 3 to 30 uM after 24 hrs by MTT assay. It counts as functional, cell-based. Summed up: as §3
The subject of data set [11] is DU-145. The data set is described as follows: Inhibition of transcription factor complex formation in hypoxia-induced human DU145 cells assessed as reduction in nuclear proteins and Sp1 oligonucleotide probe complex at 100 to 300 uM by EMSA. The data set is classed as functional, cell-based. Summed up:
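Nuclear extracts were made from DU145 cells under normoxia or hypoxia. They were pre-incubated on ice for 20 min with compound (100 or 300 µM) in binding buffer: 10 mM Tris-HCl pH 7.5, 50 mM KCl, 5 mM MgCl2, 1 mM DTT, 1% glycerol, BSA, poly(dI-dC). Then 5'-biotinylated Sp1 oligonucleotide (4 fmol per 20 µL) was added for 15 min at room temperature. Complexes were resolved on 5% native PAGE in 0.5× TBE, blotted, and detected by streptavidin-HRP/ECL.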

With `C#CCC/C(C)=C/CC/C(C)=C/CC/C(C)=C/CC/C(C)=C/CCc1ccoc1`, the level, % of control at 5 mg/kg in the data set with CCRF S-180 [1] was 45%. Besides, the “growth inhibition (GI)” value with DU-145 [2] and with DU-145 [9] was “Active” throughout. The Activity entry with Mus musculus [3] and in the data set on Mus musculus [5] was “Non-toxic” in each case. The level, % of control at 10 mg/kg with CCRF S-180 [4] is 26%. For the same compound, the “growth inhibition (GI)” value in the data set with DU-145 [6] and with DU-145 [7] was “Dose-dependent effect” in each case. Also, in the data set on CCRF S-180 [8], the level, % of control at 25 mg/kg stood at 11%.
Take `C/C(=C\CC/C(C)=C/CC/C(C)=C/CC/C(C)=C/CCc1ccoc1)CO`: the “growth inhibition (GI)” value in the data set with DU-145 [2] and in the data set on DU-145 [9] was “Active” each time.
`C/C(=C\CC/C(C)=C/CCc1ccoc1)CC/C=C(\C)CC/C=C(\C)CCc1cn(CCCCCNC(=O)CSC[C@H](NC(=O)c2ccc(C(=O)c3ccccc3)cc2)C(=O)NCCOCCOCCOCCn2cc(CNC(=O)CCCC[C@@H]3SC[C@@H]4NC(=O)N[C@@H]43)nn2)nn1`: the “growth inhibition (GI)” value in the data set with DU-145 [10] was “inactive”. In addition, the outcome in the data set with DU-145 [11] was inactive.
Take `CC(C)=CCC/C(C)=C/CC/C(C)=C/CC/C(C)=C/CCc1ccoc1`: the “growth inhibition (GI)” value in the data set with DU-145 [2] and in the data set on DU-145 [9] was “Active” throughout.
As for `C/C(=C\CC/C(C)=C/CCc1ccoc1)CC/C=C(\C)CC/C=C(\C)CCc1cn(CCOCCOCCOCCNC(=O)CSC[C@H](NC(=O)c2ccc(C(=O)c3ccccc3)cc2)C(=O)NCCOCCOCCOCCn2cc(CNC(=O)CCCC[C@@H]3SC[C@@H]4NC(=O)N[C@@H]43)nn2)nn1`, the “growth inhibition (GI)” value with DU-145 [10] is “Active”. In addition, the outcome in the data set with DU-145 [11] was Active.
In the case of `C#CCOC/C(C)=C/CC/C(C)=C/CC/C(C)=C/CC/C(C)=C/CCc1ccoc1`, the “growth inhibition (GI)” value in the data set with DU-145 [2] and with DU-145 [9] was “Active” in each case.
In the case of `C/C(=C\CC/C(C)=C/CCc1ccoc1)CC/C=C(\C)CC/C=C(\C)CCc1cn(CCOCCOCCNC(=O)CSC[C@H](NC(=O)c2ccc(C(=O)c3ccccc3)cc2)C(=O)NCCOCCOCCOCCn2cc(CNC(=O)CCCC[C@@H]3SC[C@@H]4NC(=O)N[C@@H]43)nn2)nn1`, in the data set on DU-145 [10], the “growth inhibition (GI)” value was “Active”. In addition, the result in the data set with DU-145 [11] was Active.
For the compound `C/C(=C\CC/C(C)=C/CCc1ccoc1)CC/C=C(\C)CC/C=C(\C)CCc1cn(CCCNC(=O)CSC[C@H](NC(=O)c2ccc(C(=O)c3ccccc3)cc2)C(=O)NCCOCCOCCOCCn2cc(CNC(=O)CCCC[C@@H]3SC[C@@H]4NC(=O)N[C@@H]43)nn2)nn1`, the “growth inhibition (GI)” value with DU-145 [10] is “inactive”. Besides, in the data set with DU-145 [11], the outcome was inactive.
As to `CC(=O)OC/C(C)=C/CC/C(C)=C/CC/C(C)=C/CC/C(C)=C/CCc1ccoc1`, the “growth inhibition (GI)” value in the data set on DU-145 [2] and in the data set on DU-145 [9] was “Active” throughout.
`C#CC/C(C)=C/CC/C(C)=C/CC/C(C)=C/CC/C(C)=C/CCc1ccoc1`: the “growth inhibition (GI)” value in the data set on DU-145 [2] and with DU-145 [9] was “Active” throughout.
In the case of `CC#CCC/C(C)=C/CC/C(C)=C/CC/C(C)=C/CC/C(C)=C/CCc1ccoc1`, the “growth inhibition (GI)” value in the data set on DU-145 [2] and with DU-145 [9] was “Active” in each case.
